According to ChEMBL document CHEMBL1649483, “Molecular analysis of the gyrA and gyrB quinolone resistance-determining regions of fluoroquinolone-resistant Clostridium difficile mutants selected in vitro” (2009):
Converted amounts (≈) assume the structure as drawn.

Key:
Assay type in all cases: functional
Clostridioides difficile [1] = assay: Antimicrobial activity against Clostridium difficile 630a selected after 2 ug/ml of moxifloxacin by Etest method
In short: (§1)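 Stable in vitro-selected mutant tested for gatifloxacin susceptibility by Etest, per the manufacturer's instructions, with an 8 μg/ml breakpoint. For selection, the parent was grown in antibiotic-free brain heart infusion (BHI) for 24 h at 35°C under anaerobic conditions. […] Later steps used double the MIC. Stability was confirmed by three subcultures.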

Clostridioides difficile [2] = assay: Antimicrobial activity against Clostridium difficile 630f selected after 4 ug/ml of moxifloxacin by Etest method; in short: as §1
Clostridioides difficile [3] = assay: Antimicrobial activity against Clostridium difficile 630i harboring GyrB […] mutant gene selected after 8 ug/ml of moxifloxacin by Etest method; in short: as §1
Clostridioides difficile [4] = assay: Antimicrobial activity against Clostridium difficile C253C selected after 4 ug/ml of levofloxacin by Etest method
Clostridioides difficile [5] = assay: Antimicrobial activity against Clostridium difficile A422A selected after 4 ug/ml of levofloxacin by Etest method; in short: as §1
Clostridioides difficile [6] = assay: Antimicrobial activity against Clostridium difficile A422F harboring GyrB Leu451Phe mutant gene selected after 8 ug/ml of levofloxacin by Etest method; in short: as §1
Clostridioides difficile [7] = assay: Antimicrobial activity against Clostridium difficile A422G harboring GyrA Thr82Ile and GyrB Leu451Phe mutant genes selected after 8 ug/ml of levofloxacin by Etest method; in short: as §1
Clostridioides difficile [8] = assay: Antimicrobial activity against Clostridium difficile 630D harboring GyrA Ala118Val mutant gene selected after 8 ug/ml of levofloxacin by Etest method; in short: as §1
Clostridioides difficile [9] = assay: Antimicrobial activity against Clostridium difficile 630E harboring GyrA Ala118Val mutant gene selected after 8 ug/ml of levofloxacin by Etest method; in short: as §1
Clostridioides difficile [10] = assay: Antimicrobial activity against Clostridium difficile 630F harboring GyrA Ala118Val mutant gene selected after 8 ug/ml of levofloxacin by Etest method; in short: as §1
Clostridioides difficile [11] = assay: Antimicrobial activity against Clostridium difficile BI2B selected after 4 ug/ml of levofloxacin by Etest method; in short: as §1
Clostridioides difficile [12] = assay: Antimicrobial activity against Clostridium difficile BI2C selected after 4 ug/ml of levofloxacin by Etest method; in short: as §1
Clostridioides difficile [13] = assay: Antimicrobial activity against Clostridium difficile C253 expressing tcdA and tcdB gene by Etest method
In short: (§2)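 Parent clinical or nontoxigenic isolate tested for gatifloxacin susceptibility by Etest, run per the manufacturer's instructions; a fluoroquinolone breakpoint of 8 μg/ml was applied.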

Clostridioides difficile [14] = assay: Antimicrobial activity against Clostridium difficile BI2 by Etest method; in short: as §2
Clostridioides difficile [15] = assay: Antimicrobial activity against Clostridium difficile C253h harboring GyrA Ala118Ser mutant gene selected after 8 ug/ml of moxifloxacin by Etest method
Clostridioides difficile [16] = assay: Antimicrobial activity against Clostridium difficile CD5d harboring GyrB Ser416Ala mutant gene selected after 4 ug/ml of moxifloxacin by Etest method
Clostridioides difficile [17] = assay: Antimicrobial activity against Clostridium difficile CD5f harboring GyrB Ser416Ala mutant gene selected after 4 ug/ml of moxifloxacin by Etest method
Clostridioides difficile [18] = assay: Antimicrobial activity against Clostridium difficile CD5 1-g harboring GyrA Ala92Glu and GyrB Ser416Ala mutant genes selected after 8 ug/ml of moxifloxacin by Etest method
Clostridioides difficile [19] = assay: Antimicrobial activity against Clostridium difficile CD5h harboring GyrA Ala92Glu and GyrB Ser416Ala mutant genes selected after 8 ug/ml of moxifloxacin by Etest method
Clostridioides difficile [20] = assay: Antimicrobial activity against Clostridium difficile CD5i harboring GyrA Ala92Glu and GyrB Ser416Ala mutant genes selected after 8 ug/ml of moxifloxacin by Etest method
Clostridioides difficile [21] = assay: Antimicrobial activity against Clostridium difficile CD5 2-g harboring GyrA Ala118Ser, Thr82Ala and GyrB Ser416Ala mutant genes selected after 8 ug/ml of moxifloxacin by Etest method
Clostridioides difficile [22] = assay: Antimicrobial activity against Clostridium difficile CD5h harboring GyrA Ala118Ser, Thr82Ala and GyrB Ser416Ala mutant gene selected after 8 ug/ml of moxifloxacin by Etest method
Clostridioides difficile [23] = assay: Antimicrobial activity against Clostridium difficile CD5i harboring GyrA Ala118Ser, Thr82Ala and GyrB Ser416Ala mutant genes selected after 8 ug/ml of moxifloxacin by Etest method
Clostridioides difficile [24] = assay: Antimicrobial activity against Clostridium difficile A422a selected after 2 ug/ml of moxifloxacin by Etest method; in short: as §1
Clostridioides difficile [25] = assay: Antimicrobial activity against Clostridium difficile A422g harboring GyrA Asp81Asn mutant gene selected after 8 ug/ml of moxifloxacin by agar dilution method
Clostridioides difficile [26] = assay: Antimicrobial activity against Clostridium difficile 630f selected after 4 ug/ml of moxifloxacin by agar dilution method
Clostridioides difficile [27] = assay: Antimicrobial activity against Clostridium difficile BI2c harboring GyrB Arg447Lys mutant gene selected after 2 ug/ml of moxifloxacin by agar dilution method
Clostridioides difficile [28] = assay: Antimicrobial activity against Clostridium difficile BI2f harboring GyrB Arg447Lys and Asp426Asn mutant gene selected after 32 ug/ml of moxifloxacin by agar dilution method
Clostridioides difficile [29] = assay: Antimicrobial activity against Clostridium difficile C253A selected after 4 ug/ml of levofloxacin by agar dilution method
Clostridioides difficile [30] = assay: Antimicrobial activity against Clostridium difficile C253C selected after 4 ug/ml of levofloxacin by agar dilution method
Clostridioides difficile [31] = assay: Antimicrobial activity against Clostridium difficile C253D selected after 8 ug/ml of levofloxacin by agar dilution method
Clostridioides difficile [32] = assay: Antimicrobial activity against Clostridium difficile C253F selected after 8 ug/ml of levofloxacin by agar dilution method
Clostridioides difficile [33] = assay: Antimicrobial activity against Clostridium difficile CD5B harboring GyrB Ser416Ala mutant gene selected after 4 ug/ml of levofloxacin by agar dilution method
Clostridioides difficile [34] = assay: Antimicrobial activity against Clostridium difficile CD5D harboring GyrB Ser416Ala mutant gene selected after 8 ug/ml of levofloxacin by agar dilution method
Clostridioides difficile [35] = assay: Antimicrobial activity against Clostridium difficile BI2B selected after 4 ug/ml of levofloxacin by agar dilution method
Clostridioides difficile [36] = assay: Antimicrobial activity against Clostridium difficile BI2 by agar dilution method
Clostridioides difficile [37] = assay: Antimicrobial activity against Clostridium difficile C253i harboring GyrA Ala118Ser mutant gene selected after 8 ug/ml of moxifloxacin by agar dilution method
Clostridioides difficile [38] = assay: Antimicrobial activity against Clostridium difficile A422c selected after 2 ug/ml of moxifloxacin by agar dilution method
Clostridioides difficile [39] = assay: Antimicrobial activity against Clostridium difficile A422d selected after 4 ug/ml of moxifloxacin by agar dilution method

COc1c(N2CCNC(C)C2)c(F)cc2c(=O)c(C(=O)O)cn(C3CC3)c12 (centres undefined) [GATIFLOXACIN]
MIC (Clostridioides difficile [1]): 0.75 µg/mL
MIC (Clostridioides difficile [2]): 2 µg/mL
MIC (Clostridioides difficile [3]): ≥ 32 µg/mL
MIC (Clostridioides difficile [4]): 0.5 µg/mL
MIC (Clostridioides difficile [5]): 1 µg/mL
MIC (Clostridioides difficile [6]): 2 µg/mL
MIC (Clostridioides difficile [7]): ≥ 32 µg/mL
MIC (Clostridioides difficile [8]): 3 µg/mL
MIC (Clostridioides difficile [9]): 3 µg/mL
MIC (Clostridioides difficile [10]): 3 µg/mL
MIC (Clostridioides difficile [11]): 2 µg/mL
MIC (Clostridioides difficile [12]): 2 µg/mL
MIC (Clostridioides difficile [13]): 0.5 µg/mL (≈ 1.33 µM)
MIC (Clostridioides difficile [14]): 0.75 µg/mL (≈ 2 µM)
MIC (Clostridioides difficile [15]): 8 µg/mL
MIC (Clostridioides difficile [16]): 0.75 µg/mL
MIC (Clostridioides difficile [17]): 0.75 µg/mL
MIC (Clostridioides difficile [18]): 3 µg/mL
MIC (Clostridioides difficile [19]): 3 µg/mL
MIC (Clostridioides difficile [20]): 3 µg/mL
MIC (Clostridioides difficile [21]): 16 µg/mL
MIC (Clostridioides difficile [22]): 16 µg/mL
MIC (Clostridioides difficile [23]): 16 µg/mL
MIC (Clostridioides difficile [24]): 1.5 µg/mL

C[C@H]1COc2c(N3CCN(C)CC3)c(F)cc3c(=O)c(C(=O)O)cn1c23.C[C@H]1COc2c(N3CCN(C)CC3)c(F)cc3c(=O)c(C(=O)O)cn1c23.O [LEVOFLOXACIN]
MIC (Clostridioides difficile [25]): 64 µg/mL
MIC (Clostridioides difficile [26]): 4 µg/mL
MIC (Clostridioides difficile [27]): 8 µg/mL
MIC (Clostridioides difficile [28]): 64 µg/mL
MIC (Clostridioides difficile [29]): 1 µg/mL
MIC (Clostridioides difficile [30]): 1 µg/mL
MIC (Clostridioides difficile [31]): 2 µg/mL
MIC (Clostridioides difficile [32]): 2 µg/mL
MIC (Clostridioides difficile [33]): 1 µg/mL
MIC (Clostridioides difficile [34]): 2 µg/mL
MIC (Clostridioides difficile [35]): 1 µg/mL
MIC (Clostridioides difficile [36]): 2 µg/mL
MIC (Clostridioides difficile [37]): 64 µg/mL
MIC (Clostridioides difficile [38]): 4 µg/mL
MIC (Clostridioides difficile [39]): 4 µg/mL
